pIC50: −log10 of the molar value.
Experiments:
Type in all cases: functional, cell-based
[1] = Cytotoxicity against human HGC27 cells assessed as growth inhibition after 72 hrs by MTT assay; conditions: HGC-27, 72 h
Summary of the method: (§1)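 MTT cytotoxicity assay on three human cancer cell lines: HCT-116 (colon carcinoma), HGC-27 (gastric carcinoma) and JEKO-1 (mantle cell lymphoma).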

[2] = Cytotoxicity against human HCT116 cells assessed as growth inhibition after 72 hrs by MTT assay; conditions: HCT-116, 72 h; summary of the method: as §1
[3] = Cytotoxicity against human JeKo1 cells assessed as growth inhibition after 72 hrs by MTT assay; conditions: JeKo-1, 72 h; summary of the method: as §1

SMILES: CCOC(=O)[C@]1(C)CCC[C@@]2(C)[C@@H]3CC[C@@]4(C)C[C@]3(CC[C@@H]21)[C@H](CO)[C@H]4NC(=S)Nc1ccccc1OC
- pIC50 [1]: 5.04
- pIC50 [2]: 5.27
- pIC50 [3]: 4.55

SMILES: CCOC(=O)[C@]1(C)CCC[C@@]2(C)[C@@H]3CC[C@@]4(C)C[C@]3(CC[C@@H]21)[C@H](CO)[C@H]4NC(=S)Nc1ccccc1Br
- pIC50 [1]: 4.81
- pIC50 [2]: 4.68
- pIC50 [3]: 4.85

SMILES: CCOC(=O)[C@]1(C)CCC[C@@]2(C)[C@@H]3CC[C@@]4(C)C[C@]3(CC[C@@H]21)[C@H](CO)[C@H]4NC(=S)Nc1ccccc1Cl
- pIC50 [1]: 5.05
- pIC50 [2]: 5.14
- pIC50 [3]: 4.39

SMILES: CCOC(=O)[C@]1(C)CCC[C@@]2(C)[C@@H]3CC[C@@]4(C)C[C@]3(CC[C@@H]21)C[C@H]4NC(=S)NC1CCCCC1
- pIC50 [1]: 4.04
- pIC50 [2]: 4.08
- pIC50 [3]: 4.02

SMILES: CCOC(=O)[C@]1(C)CCC[C@@]2(C)[C@@H]3CC[C@@]4(C)C[C@]3(CC[C@@H]21)[C@H](CO)[C@H]4NC(=S)Nc1ccccc1C
- pIC50 [1]: 5.30
- pIC50 [2]: 5.32
- pIC50 [3]: 4.61

SMILES: CCOC(=O)[C@]1(C)CCC[C@@]2(C)[C@@H]3CC[C@@]4(C)C[C@]3(CC[C@@H]21)C[C@H]4NC(=S)NNC(=O)c1ccccc1
- pIC50 [1]: 4.58
- pIC50 [2]: 4.82
- pIC50 [3]: 4.25

SMILES: CCOC(=O)[C@]1(C)CCC[C@@]2(C)[C@@H]3CC[C@@]4(C)C[C@]3(CC[C@@H]21)[C@H](CO)[C@H]4N=C=S
- pIC50 [1]: 5.11
- pIC50 [2]: 5.35
- pIC50 [3]: 4.52

SMILES: CCOC(=O)[C@]1(C)CCC[C@@]2(C)[C@@H]3CC[C@@]4(C)C[C@]3(CC[C@@H]21)[C@H](CO)[C@H]4NC(=S)Nc1ccc(Cl)cc1
- pIC50 [1]: 5.48
- pIC50 [2]: 5.36
- pIC50 [3]: 5.24

SMILES: C[C@@]12CC[C@@H]3[C@@](CC[C@H]4[C@@]3(C)CCC[C@@]4(C)C(=O)O)(CC1=O)C2 [ISOSTEVIOL]
- pIC50 [1]: < 4.00
- pIC50 [2]: < 4.00
- pIC50 [3]: < 4.00

SMILES: CCOC(=O)[C@]1(C)CCC[C@@]2(C)[C@@H]3CC[C@@]4(C)C[C@]3(CC[C@@H]21)[C@H](CO)[C@H]4NC(=S)Nc1cccc(C)c1
- pIC50 [1]: 5.36
- pIC50 [2]: 5.33
- pIC50 [3]: 4.68

SMILES: C=C[C@]12CC[C@H]3[C@@](C)(CCC[C@@]3(C)C(=O)OCC)[C@@H]1CC[C@](C)(CN=C=S)C2
- pIC50 [1]: 4.94
- pIC50 [2]: 5.38
- pIC50 [3]: 5.27

SMILES: C=C[C@]12CC[C@H]3[C@@](C)(CCC[C@@]3(C)C(=O)OCC)[C@@H]1CC[C@](C)(CNC(=S)Nc1ccccc1)C2
- pIC50 [1]: 5.17
- pIC50 [2]: 5.46
- pIC50 [3]: 5.56

SMILES: CCOC(=O)[C@]1(C)CCC[C@@]2(C)[C@@H]3CC[C@@]4(C)C[C@]3(CC[C@@H]21)[C@H](CO)[C@H]4NC(=S)Nc1cccc(Br)c1
- pIC50 [1]: 5.04
- pIC50 [2]: 5.38
- pIC50 [3]: 4.56

SMILES: CCOC(=O)[C@]1(C)CCC[C@@]2(C)[C@@H]3CC[C@@]4(C)C[C@]3(CC[C@@H]21)C[C@H]4N=C=S
- pIC50 [1]: 4.94
- pIC50 [2]: 5.16
- pIC50 [3]: 4.42

SMILES: CCOC(=O)[C@]1(C)CCC[C@@]2(C)[C@@H]3CC[C@@]4(C)C[C@]3(CC[C@@H]21)[C@H](CO)[C@H]4NC(=S)Nc1cccc([N+](=O)[O-])c1
- pIC50 [1]: 5.62
- pIC50 [2]: 5.73
- pIC50 [3]: 5.28

SMILES: CCOC(=O)[C@]1(C)CCC[C@@]2(C)[C@@H]3CC[C@@]4(C)C[C@]3(CC[C@@H]21)[C@H](COC(C)=O)[C@H]4NC(C)=O
- pIC50 [1]: 4.69
- pIC50 [2]: 4.70
- pIC50 [3]: 4.22

SMILES: CCOC(=O)[C@]1(C)CCC[C@@]2(C)[C@@H]3CC[C@@]4(C)C[C@]3(CC[C@@H]21)[C@H](CO)[C@H]4NC(=S)Nc1c(C)cccc1C
- pIC50 [1]: 5.05
- pIC50 [2]: 5.34
- pIC50 [3]: 4.68

SMILES: C=C[C@]12CC[C@H]3[C@@](C)(CCC[C@@]3(C)C(=O)OCC)[C@@H]1CC[C@](C)(CN)C2
- pIC50 [1]: 5.52
- pIC50 [2]: 5.61
- pIC50 [3]: 5.67

SMILES: CCOC(=O)[C@]1(C)CCC[C@@]2(C)[C@@H]3CC[C@@]4(C)C[C@]3(CC[C@@H]21)[C@H](CO)[C@H]4NC(=S)Nc1ccccc1
- pIC50 [1]: 5.29
- pIC50 [2]: 5.24
- pIC50 [3]: 4.56

SMILES: CCOC(=O)[C@]1(C)CCC[C@@]2(C)[C@@H]3CC[C@@]4(C)C[C@]3(CC[C@@H]21)[C@H](CO)[C@H]4NC(=S)Nc1ccc(F)cc1
- pIC50 [1]: 5.31
- pIC50 [2]: 5.32
- pIC50 [3]: 4.63

SMILES: CCOC(=O)[C@]1(C)CCC[C@@]2(C)[C@@H]3CC[C@@]4(C)C[C@]3(CC[C@@H]21)[C@H](CO)[C@H]4N
- pIC50 [1]: 5.23
- pIC50 [2]: 5.31
- pIC50 [3]: 5.45

SMILES: CCOC(=O)[C@]1(C)CCC[C@@]2(C)[C@@H]3CC[C@@]4(C)C[C@]3(CC[C@@H]21)C[C@H]4NC(=S)Nc1ccccc1
- pIC50 [1]: 4.86
- pIC50 [2]: 5.06
- pIC50 [3]: 4.67

SMILES: CCOC(=O)[C@]1(C)CCC[C@@]2(C)[C@@H]3CC[C@@]4(C)C[C@]3(CC[C@@H]21)[C@H](CO)[C@H]4NC(=S)Nc1cccc(Cl)c1
- pIC50 [1]: 5.26
- pIC50 [2]: 5.56
- pIC50 [3]: 4.69

SMILES: CCOC(=O)[C@]1(C)CCC[C@@]2(C)[C@@H]3CC[C@@]4(C)C[C@]3(CC[C@@H]21)[C@H](CO)[C@H]4NC(C)=O
- pIC50 [1]: 4.74
- pIC50 [2]: 4.82
- pIC50 [3]: 4.21

SMILES: CCOC(=O)[C@]1(C)CCC[C@@]2(C)[C@@H]3CC[C@@]4(C)C[C@]3(CC[C@@H]21)C[C@H]4NC(=S)N[C@@H](C)c1ccccc1
- pIC50 [1]: 4.74
- pIC50 [2]: 5.18
- pIC50 [3]: 4.82

SMILES: CCOC(=O)[C@]1(C)CCC[C@@]2(C)[C@@H]3CC[C@@]4(C)C[C@]3(CC[C@@H]21)[C@H](CO)[C@H]4NC(=S)Nc1cccc(OC)c1
- pIC50 [1]: 5.14
- pIC50 [2]: 5.42
- pIC50 [3]: 4.50

SMILES: CCOC(=O)[C@]1(C)CCC[C@@]2(C)[C@@H]3CC[C@@]4(C)C[C@]3(CC[C@@H]21)[C@H](CO)[C@H]4NC(=S)Nc1ccc(Br)cc1
- pIC50 [1]: 5.53
- pIC50 [2]: 5.65
- pIC50 [3]: 5.17

SMILES: CCOC(=O)[C@]1(C)CCC[C@@]2(C)[C@@H]3CC[C@@]4(C)C[C@]3(CC[C@@H]21)[C@H](CO)[C@H]4NC(=S)Nc1ccc(C)cc1
- pIC50 [1]: 5.26
- pIC50 [2]: 5.25
- pIC50 [3]: 4.52

SMILES: CCOC(=O)[C@]1(C)CCC[C@@]2(C)[C@@H]3CC[C@@]4(C)C[C@]3(CC[C@@H]21)[C@H](CO)[C@@H]4N
- pIC50 [1]: 5.14
- pIC50 [2]: 5.31
- pIC50 [3]: 5.61

SMILES: CCOC(=O)[C@]1(C)CCC[C@@]2(C)[C@@H]3CC[C@@]4(C)C[C@]3(CC[C@@H]21)C[C@H]4N
- pIC50 [1]: 5.59
- pIC50 [2]: 5.29
- pIC50 [3]: 5.66

SMILES: CCOC(=O)[C@]1(C)CCC[C@@]2(C)[C@@H]3CC[C@@]4(C)C[C@]3(CC[C@@H]21)[C@H](CO)[C@H]4NC(=S)Nc1ccccc1F
- pIC50 [1]: 5.13
- pIC50 [2]: 5.31
- pIC50 [3]: 4.45

SMILES: CCOC(=O)[C@]1(C)CCC[C@@]2(C)[C@@H]3CC[C@@]4(C)C[C@]3(CC[C@@H]21)[C@H](CO)[C@H]4NC(=S)Nc1ccc(Cl)cc1Cl
- pIC50 [1]: 5.32
- pIC50 [2]: 5.40
- pIC50 [3]: 4.56

SMILES: CCOC(=O)[C@]1(C)CCC[C@@]2(C)[C@@H]3CC[C@@]4(C)C[C@]3(CC[C@@H]21)[C@H](CO)[C@H]4NC(=S)Nc1ccc([N+](=O)[O-])cc1
- pIC50 [1]: 5.63
- pIC50 [2]: 5.84
- pIC50 [3]: 5.45

SMILES: CCOC(=O)[C@]1(C)CCC[C@@]2(C)[C@@H]3CC[C@@]4(C)C[C@]3(CC[C@@H]21)[C@H](CO)[C@H]4NC(=S)Nc1ccccc1[N+](=O)[O-]
- pIC50 [1]: 4.64
- pIC50 [2]: 4.93
- pIC50 [3]: 4.57

SMILES: CCOC(=O)[C@]1(C)CCC[C@@]2(C)[C@@H]3CC[C@@]4(C)C[C@]3(CC[C@@H]21)[C@H](CO)[C@H]4NC(=S)Nc1cccc(F)c1
- pIC50 [1]: 5.30
- pIC50 [2]: 5.31
- pIC50 [3]: 4.54

SMILES: CCOC(=O)[C@]1(C)CCC[C@@]2(C)[C@@H]3CC[C@@]4(C)C[C@]3(CC[C@@H]21)[C@H](CO)[C@H]4NC(=S)Nc1ccc(OC)cc1
- pIC50 [1]: 5.11
- pIC50 [2]: 5.34
- pIC50 [3]: 4.39

From ChEMBL document CHEMBL3784963, “Synthesis, cytotoxic activity evaluation and HQSAR study of novel isosteviol derivatives as potential anticancer agents” (Eur J Med Chem, 2016)
